Assays:
Gs/olf G-proteins [1] = molecular target: T1, Gs/olf G-proteins (Homo sapiens, UniProt P08172); assay: biochemical; assay type: biochemical, Chinese hamster; details: Gs/olf
T1 sequence (P08172 1-466): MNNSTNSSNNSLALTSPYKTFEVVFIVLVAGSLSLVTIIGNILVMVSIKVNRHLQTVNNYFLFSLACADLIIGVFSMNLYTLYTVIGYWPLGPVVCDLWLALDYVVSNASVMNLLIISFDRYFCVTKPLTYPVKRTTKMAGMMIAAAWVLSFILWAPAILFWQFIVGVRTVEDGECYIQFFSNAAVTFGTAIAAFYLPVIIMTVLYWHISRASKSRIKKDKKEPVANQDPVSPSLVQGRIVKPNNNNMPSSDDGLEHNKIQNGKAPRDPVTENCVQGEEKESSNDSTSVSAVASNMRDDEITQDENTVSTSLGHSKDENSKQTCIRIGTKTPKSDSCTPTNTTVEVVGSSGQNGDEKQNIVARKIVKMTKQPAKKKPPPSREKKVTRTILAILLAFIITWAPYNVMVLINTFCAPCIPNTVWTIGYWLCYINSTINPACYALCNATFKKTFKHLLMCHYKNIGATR

[2] = system: G-proteins in GDP-less membranes of CHO-M2 cells; assay: Kinetics of [35S]GTPγS binding to GDP-less membranes; design: species or system Chinese hamster; details: for Beq of [35S]GTPγS: GDP-less membranes
Summary of the method: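 GDP-less CHO-M2 membranes, 30°C. Association of 1 nM [³⁵S]GTPγS was measured after 20 min pre-incubation with buffer or 100 µM agonist, ±50 µM GDP. For dissociation, membranes were preloaded 90 min with 1 nM [³⁵S]GTPγS ±50 µM GDP, then chased with 1 µM GTPγS alone or with agonist. Filtration on glass-fibre filters, scintillation counting. Three experiments in quadruplicate; exponential association/dissociation fits.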

Gq/11 G-proteins [3] = molecular target: T2, Gq/11 G-proteins (Homo sapiens, UniProt P08172); assay: [35S]GTPγS binding to Gq/11 G-proteins; assay type: biochemical, Chinese hamster; details: Gq/11
T2 sequence (P08172 1-466): T1 sequence (P08172 1-466)

Gi/o G-proteins [4] = assay: Kinetics of 500 nM [3H]GDP binding to Gi/o G-proteins; design: species or system Chinese hamster
[5] = molecular target: T3, human M2 muscarinic receptor (Homo sapiens, UniProt P08172); assay: Agonist-stimulated [35S]GTPγS binding to membranes from M2 CHO cells; assay type: biochemical
T3 sequence (P08172 1-466): T1 sequence (P08172 1-466)

Gi/o G-proteins [6] = molecular target: T4, Gi/o G-proteins (Homo sapiens, UniProt P08172); assay: biochemical; assay type: binding, Chinese hamster; details: Gi/o; cooperativity between agonist and [3H]GDP binding
T4 sequence (P08172 1-466): T1 sequence (P08172 1-466)

Gs/olf G-proteins [7] = molecular target: T1, Gs/olf G-proteins; assay: biochemical; assay type: binding, Chinese hamster; details: Gs/olf; cooperativity between agonist and [3H]GDP binding
[8] = molecular target: T5, M2 receptor-G-protein complex (Homo sapiens, UniProt P08172); assay type: binding; details: 10 µM [3H]GDP, GDP-less membranes, n=3
T5 sequence (P08172 1-466): T1 sequence (P08172 1-466)

[9] = system: G-proteins in GDP-less membranes of CHO-M2 cells; assay: Kinetics of [3H]GDP binding to GDP-less membranes; design: species or system Chinese hamster; details: 10 µM carbachol
Summary of the method: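 GDP-less CHO-M2 membranes, 30°C. Association of 500 nM [³H]GDP was measured after 20 min pre-incubation with buffer, 10 or 100 µM agonist, or 0.1 µM antagonist. For dissociation, membranes were prelabelled with 500 nM [³H]GDP for 180 min, then chased with 50 µM GDP alone or with ligand. Slow and fast rate constants came from biphasic fits.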

Gs/olf G-proteins [10] = assay: Kinetics of 500 nM [3H]GDP binding to Gs/olf G-proteins; design: species or system Chinese hamster
Gi/o G-proteins [11] = molecular target: T4, Gi/o G-proteins; assay: biochemical; assay type: biochemical, Chinese hamster; details: Gi/o
Gq/11 G-proteins [12] = molecular target: T2, Gq/11 G-proteins; assay type: binding, Chinese hamster; details: Gq/11; cooperativity between agonist and [3H]GDP binding
[13] = molecular target: T5, M2 receptor-G-protein complex; assay type: binding; details: Eqn 8, GDP-less membranes, 1 nM [3H]NMS
[14] = system: wild-type (non-transfected) CHO cells; assay: [35S]GTPγS binding at wild-type; assay type: biochemical, Chinese hamster
Summary of the method: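 Membranes were incubated 60 min with 50 µM GDP and agonist. They were then incubated with 500 pM [³⁵S]GTPγS for 20 min at 30°C in 100 mM NaCl, 20 mM Na-HEPES, 10 mM MgCl₂ (pH 7.4) with 1 mM DTT, about 10 µg protein per sample. Non-specific binding was taken with 1 µM GTPγS. Read-out was filtration and scintillation counting.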

[15] = 100 µM carbachol, presence of 50 µM GDP

**Q.** Which EMAX (Gs/olf G-proteins [1]) does the source give for `C[N+](C)(C)CCOC(N)=O` [Carbachol] here?
**A.** 1.82 ± 0.05 fold increase over basal binding

**Q.** What about the “effect on kinetics of [35S]GTPγS binding” value ([2]; 100 µM carbachol, absence of GDP) of the same compound?
**A.** did not change

**Q.** And the “effect on rate of dissociation of [35S]GTPγS” value [2, 15]?
**A.** no effect

**Q.** What about the “increase of equilibrium binding of [35S]GTPγS” value [2, 15] of the same compound?
**A.** fourfold

**Q.** And the “Beq of [35S]GTPγS” value ([2]; 50 µM GDP +100 µM carbachol)?
**A.** 4.85 ± 0.19 ^*a fmol·µg^−1protein

**Q.** And the “Beq of [35S]GTPγS” value ([2]; no GDP, +100 µM carbachol)?
**A.** 5.70 ± 0.25 fmol·µg^−1protein

**Q.** And the EMAX (Gq/11 G-proteins [3])?
**A.** 1.61 ± 0.02 fold increase over basal binding

**Q.** What about the “Beq1 of [3H]GDP” value (Gi/o G-proteins [4]; 10 µM carbachol) of the same compound?
**A.** 1.7 ± 0.2 fmol·µg^−1 protein

**Q.** And the “decrease of [3H]GDP equilibrium binding” value (Gi/o G-proteins [4]; 10 µM carbachol)?
**A.** 1.8 fold

**Q.** What about the “f2 of [3H]GDP dissociation” value (Gi/o G-proteins [4]; 10 µM carbachol) of the same compound?
**A.** 38 ± 4%

**Q.** And the “Beq1 of [3H]GDP” value (Gi/o G-proteins [4]; 100 µM carbachol)?
**A.** 0.35 ± 0.03 fmol·µg^−1 protein

**Q.** And the “decrease of [3H]GDP equilibrium binding” value (Gi/o G-proteins [4]; 100 µM carbachol)?
**A.** ninefold

**Q.** And the “f2 of [3H]GDP dissociation” value (Gi/o G-proteins [4]; 100 µM carbachol)?
**A.** 36 ± 5%

**Q.** What about the “slowing of association of [3H]GDP in comparison to fast sites” value (Gi/o G-proteins [4]; 100 µM carbachol) of the same compound?
**A.** 12 fold

**Q.** And the “maximal increase of [35S]GTPγS binding (Emax)” value [5]?
**A.** threefold

**Q.** And the nH ([5]; Hill coefficient, Eqn 2)?
**A.** 0.81 ± 0.05

**Q.** What about the pα (Gi/o G-proteins [6]) of the same compound?
**A.** −2.3 ± 0.2

**Q.** And the pα (Gs/olf G-proteins [7])?
**A.** −1.2 ± 0.1

**Q.** And the “factor of cooperativity α between binding of [3H]GDP and agonist (pα)” value [8]?
**A.** −2.3 ± 0.2

**Q.** And the “slowing of [3H]GDP association, faster fraction” value [9]?
**A.** twofold

**Q.** And the “Beq of [3H]GDP” value (Gs/olf G-proteins [10]; 10 µM carbachol)?
**A.** 0.43 ± 0.02 fmol·µg^−1 protein

**Q.** And the “decrease of [3H]GDP equilibrium binding” value (Gs/olf G-proteins [10]; 10 µM carbachol)?
**A.** 1.9 fold

**Q.** And the “Beq of [3H]GDP” value (Gs/olf G-proteins [10]; 100 µM carbachol)?
**A.** 0.10 ± 0.01 fmol·µg^−1 protein

**Q.** And the “decrease of [3H]GDP equilibrium binding” value (Gs/olf G-proteins [10]; 100 µM carbachol)?
**A.** 8.1 fold

**Q.** What about the “effect on [3H]GDP binding association rate” value (Gs/olf G-proteins [10]; 10 and 100 µM carbachol) of the same compound?
**A.** no effect

**Q.** What about the EMAX (Gi/o G-proteins [11]) of the same compound?
**A.** 2.89 ± 0.06 fold increase over basal binding

**Q.** And the pα (Gq/11 G-proteins [12])?
**A.** −0.85 ± 0.09

**Q.** And the “reduction of agonist affinity by GDP (factor of cooperativity β)” value [13]?
**A.** 200 fold

**Q.** What about the “effect on [35S]GTPγS binding” value [14] of the same compound?
**A.** no effect

Reference: paper PMC3051377 (British Journal of Pharmacology, 2011)
